According to ChEMBL document CHEMBL1799915, “Antitubercular chromones and flavonoids from Pisonia aculeata” (2011):
Converted amounts (≈) assume the structure as drawn.

System: Mycobacterium tuberculosis
Test: Antitubercular activity against Mycobacterium tuberculosis H37Rv after 2 weeks by agar plate assay
Assay type: functional
Details: 336 h
Method in brief: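 Inoculum from colonies suspended in 7H9 broth, adjusted to McFarland no. 1, then diluted; 33 μL spotted per quadrant. Incubated 35 °C, 10% CO2. MIC = lowest concentration giving complete growth inhibition, read by eye.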

| Structure (SMILES) | MIC [µg/mL] |
| --- | --- |
| Cc1c(O)c(C)c2c(c1O)C(=O)C[C@@H](c1ccccc1O)O2 | 20 (≈ 66.6 µM) |
| COc1cc(/C=C/C(=O)NC[C@H](O)c2ccc(O)cc2)ccc1O | 50 (≈ 152 µM) |
| COc1c(O)cc2c(c1O)C(=O)C[C@@H](c1ccccc1)O2 [DIHYDROOROXYLIN A] | 50 (≈ 175 µM) |
| CC[C@@H](CO)NCCN[C@@H](CC)CO [ETHAMBUTOL] | 6.25 (≈ 30.6 µM) |
| COc1cc(O)c2c(=O)cc(C)oc2c1 [EUGENIN] | 103 (≈ 500 µM) |
| Cc1c(O)c(C)c2occc(=O)c2c1O [LEPTORUMOL] | 82.9 (≈ 402 µM) |
| Cc1cc(=O)c2c(O)cc(O)cc2o1 [NOREUGENIN] | 110 (≈ 572 µM) |
| COc1c(O)c(C)c2occ(-c3ccccc3O)c(=O)c2c1O [PISONIANONE] | ≥ 175 |
| COc1cc2occc(=O)c2c(O)c1OC [PISONIN A] | ≥ 100 |
| COc1c(O)cc2oc(C)cc(=O)c2c1O [PISONIN B] | 25 (≈ 113 µM) |
| COc1c(O)cc2occc(=O)c2c1O [PISONIN C] | 80 (≈ 384 µM) |
| O=c1ccoc2cc3c(c(O)c12)OCO3 [PISONIN D] | ≥ 236 |
| Cc1cc(=O)c2c(O)c3c(cc2o1)OCO3 [PISONIN E] | ≥ 190 |
| Cc1c(O)cc(O)c2c1O[C@H](c1ccccc1O)CC2=O [PISONIVANONE] | 12.5 (≈ 43.7 µM) |
